Test [1] has as its target T1, Epidermal growth factor receptor (Homo sapiens, UniProt P00533). In words: Inhibition of epidermal growth factor receptor (EGFr) using ATP substrate. A digest of the protocol:
(§1)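 EGFr came from membrane vesicles shed by human A431 carcinoma cells. Activity was measured as 32P-phosphate transfer from ATP into a TCA-precipitable glutamate/tyrosine (4:1) random copolymer. ATP or peptide polymer substrate was varied. Ki was obtained by nonlinear regression with Cleland's equations, comparing slope and intercept determinations to assign the inhibition type.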

In test [2] the target is T1, Epidermal growth factor receptor. In words: Inhibition of epidermal growth factor receptor (EGFr) using peptide substrate. Summed up: as §1
Test [3] relates to B16. Briefly: In vivo activity against murine B16 melanoma, net cell kill at 3.0 mg/kg ip dose for 9 days. Type of test: functional, Mus musculus. As to conditions: route intraperitoneal. Summed up: (§2)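 Tumors were passaged in C57BL/6 mice; B6C3F1 mice (18-22 g, randomized) were implanted on day 0 ip with counted tumor cells or sc with fragments. Dosing was ip bolus, daily or q4h ×3 daily, by average cage weight. Vehicle was distilled H2O or 10% DMA in 50 mM lactic acid buffer, pH 4.0. Net cell kill = log reduction in tumor burden between first and last treatments.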

Test [4] relates to Colon 26. Briefly: In vivo activity against murine colon 26, net cell kill at 0.75 mg/kg ip dose at 4 hour intervals 3x a day for 9 days. Type of test: functional, Mus musculus. The note with it: route intraperitoneal. A digest of the protocol:
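Colon 26 was passaged in BALB/c mice; tested in CD2F1 mice (18-22 g, randomized) implanted on day 0 ip with counted cells or sc with fragments. Dosing was ip bolus, daily or q4h ×3 daily, by average cage weight. Vehicle was distilled H2O or 10% DMA in 50 mM lactic acid, pH 4.0. Net cell kill = log tumor-burden reduction between first and last treatments.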

In test [5] the test system is Colon 26. In words: In vivo activity against murine colon 26, percent treated/control tumor mass at 0.75 mg/kg ip dose at 4 hour intervals 3x a day for 9 days. The test is classed as functional, Mus musculus. As to conditions: route intraperitoneal. Summed up: (§3)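 Murine tumours were maintained by serial transplantation (~30 mg fragments every 2 weeks): B16 in C57BL/6 and colon 26 in BALB/c. They were tested in F1 hosts, B6C3F1 for B16 and CD2F1 for colon 26, weighing 18-22 g. Treatment was ip daily or q4h ×3 for 9 days. Weight change was the difference between mean group weights on the last and first treatment days, from life-span assays.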

For test [6], the system named is A-431. Briefly: In vivo activity against human A431 epidermoid xenograft, net cell kill at 10 mg/kg administered subcutaneously for 9-15 days. As to conditions: route subcutaneous. Type of test: functional. A digest of the protocol: (§4)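 Nude mice (NCr nu/nu), 18-22 g, randomized, implanted sc in the right axilla with serially passaged A431 tumor fragments on day 0. Dosing was by ip bolus or continuous sc Alzet miniosmotic pump infusion, by average cage weight. Vehicle was distilled H2O or 10% DMA in 50 mM lactic acid buffer, pH 4.0, depending on compound. Net cell kill = net log reduction in tumor burden between first and last treatments.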

Test [7] relates to A-431. In words: In vivo activity against human A431 epidermoid xenograft, net cell kill at 9 mg/kg administered subcutaneously for 1-27 days. Type of test: functional. As to conditions: route subcutaneous. A digest of the protocol: as §4
Test [8] deals with B16. In words: In vivo activity against murine B16 melanoma, net cell kill at 0.75 mg/kg administered intraperitoneally at 4 hour intervals 3x a day for 9 days. Type of test: functional, Mus musculus. As to conditions: route intraperitoneal. Summed up:
as §2

Test [9] has as its system A-431. In words: In vivo activity against human A431 epidermoid xenograft, weight change after 10 mg/kg sc dose for 9-15 days. The test is classed as functional. The note with it: route subcutaneous. A digest of the protocol:
(§5)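 Nude mice (NCr nu/nu, 18-22 g) bearing sc A431 fragments in the right axilla (day 0) received continuous sc infusion from an Alzet miniosmotic pump implanted under ketamine-xylazine. Pumps were removed or replaced under lidocaine-epinephrine for longer therapy, in 7-day and 27-day studies. Daily dose was the maximum deliverable without significant precipitation. Weight change was taken as the maximum treatment-related loss.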

Test [10] deals with A-431. In words: In vivo activity against human A431 epidermoid xenograft, weight change after 9 mg/kg sc dose for 1-27 days. The test is classed as functional, organism-based. The arrangement: dose 9 mg/kg. A digest of the protocol: as §5
A general note: Xenograft models place foreign cells or tissue in a host animal.

Test [11] concerns MCF7. Briefly: In vivo activity against human MCF-7 xenograft, weight change after 12.0 mg/kg ip dose for 5-11 days. As to conditions: route intraperitoneal. Type of test: functional. A digest of the protocol:
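MCF-7 breast carcinoma xenografts were serially passaged in nude mice (NCr nu/nu) and implanted in randomized 18-22 g mice on day 0. Dosing was ip bolus, either daily or q4h ×3 daily, with vehicle of distilled H2O or 10% DMA in 50 mM lactic acid buffer, pH 4.0. Weight change was taken as the maximum treatment-related loss.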

The test system of test [12] is B16. In words: In vivo activity against murine B16 melanoma, percent treated/control tumor mass at 0.75 mg/kg ip dose at 4 hour intervals 3x a day for 9 days. Type of test: functional, Mus musculus. As to conditions: route intraperitoneal. A digest of the protocol: as §3
The test system of test [13] is Colon 26. Briefly: In vivo activity against murine colon 26, weight change after 1.5 mg/kg ip dose for 9 days. The test is classed as functional, Mus musculus. As to conditions: route intraperitoneal. Summed up: as §3
Test [14] deals with Colon 26. Briefly: In vivo activity against murine colon 26, weight change after 0.75 mg/kg ip dose at 4 hour intervals 3x a day for 9 days. Type of test: functional, Mus musculus. As to conditions: route intraperitoneal. Summed up:
as §3

Test [15] has as its system B16. Briefly: In vivo activity against murine B16 melanoma, weight change after 0.75 mg/kg ip dose at 4 hour intervals 3x a day for 9 days. The test is classed as functional, Mus musculus. As to conditions: route intraperitoneal. A digest of the protocol: as §3
For test [16], the target named is Platelet-derived growth factor receptor beta (Mus musculus, UniProt P05622). In words: Inhibition of platelet-derived growth factor receptor (PDGFr) autophosphorylation. The test is classed as functional. Summed up: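 Swiss 3T3 fibroblasts were treated 2 h with a range of compound concentrations, then stimulated 5 min with growth factor. Receptor tyrosine phosphorylation was assessed by cell extraction and western blotting.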
Sequence of Platelet-derived growth factor receptor beta (P05622 whole entry): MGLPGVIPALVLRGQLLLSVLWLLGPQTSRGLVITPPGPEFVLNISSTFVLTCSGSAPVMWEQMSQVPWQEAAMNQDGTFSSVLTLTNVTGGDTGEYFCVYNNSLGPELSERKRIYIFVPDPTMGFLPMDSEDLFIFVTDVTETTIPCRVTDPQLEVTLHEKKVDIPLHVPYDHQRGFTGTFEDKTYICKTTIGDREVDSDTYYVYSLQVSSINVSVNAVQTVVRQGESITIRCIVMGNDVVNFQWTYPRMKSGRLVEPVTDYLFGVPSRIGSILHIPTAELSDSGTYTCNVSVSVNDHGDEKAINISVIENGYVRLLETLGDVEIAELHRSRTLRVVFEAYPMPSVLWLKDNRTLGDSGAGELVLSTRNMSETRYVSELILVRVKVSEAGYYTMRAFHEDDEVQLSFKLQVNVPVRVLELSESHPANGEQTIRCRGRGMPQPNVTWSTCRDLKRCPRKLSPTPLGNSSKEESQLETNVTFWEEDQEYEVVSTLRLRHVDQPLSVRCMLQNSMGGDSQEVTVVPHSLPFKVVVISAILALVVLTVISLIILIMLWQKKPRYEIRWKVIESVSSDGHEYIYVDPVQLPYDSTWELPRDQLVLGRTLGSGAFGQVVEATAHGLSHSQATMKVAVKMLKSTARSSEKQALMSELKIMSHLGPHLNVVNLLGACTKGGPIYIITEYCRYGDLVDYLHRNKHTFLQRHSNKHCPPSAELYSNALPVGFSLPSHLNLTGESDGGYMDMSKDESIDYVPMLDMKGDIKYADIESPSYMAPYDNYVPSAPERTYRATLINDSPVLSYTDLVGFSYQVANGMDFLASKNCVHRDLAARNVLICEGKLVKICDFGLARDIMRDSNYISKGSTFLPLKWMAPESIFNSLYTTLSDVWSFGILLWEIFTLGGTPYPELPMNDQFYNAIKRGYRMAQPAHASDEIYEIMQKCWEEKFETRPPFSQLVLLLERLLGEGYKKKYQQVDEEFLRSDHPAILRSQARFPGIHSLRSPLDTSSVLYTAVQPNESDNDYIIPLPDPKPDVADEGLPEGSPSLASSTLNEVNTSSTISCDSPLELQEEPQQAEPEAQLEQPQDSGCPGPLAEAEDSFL

Test [17] concerns the target Fibroblast growth factor receptor (Mus musculus, UniProt P21803+Q03142+P16092+Q61851). In words: Inhibition of fibroblast growth factor (bFGF)-mediated autophosphorylation of FGF-R in Swiss 3T3 mouse fibroblasts. The test is classed as functional. A digest of the protocol:
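Swiss 3T3 fibroblasts were treated 2 h with a range of compound concentrations, then stimulated for 5 min with growth factor (bFGF). Receptor tyrosine phosphorylation was read by extraction and western blotting.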

A short description of test [18]: Inhibition of DNA synthesis. Type of test: functional. A digest of the protocol: (§6)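 Log-phase cells were drug-treated for 2 h, then exposed for 2 h to 1 µM [methyl-3H]thymidine (DNA), [5-3H]uridine (RNA) or (S)-[4,5-3H]leucine (protein), each at 1 µCi/nmol. Cells were trypsinized into ice-cold 15% TCA, and precipitates were collected on glass-fibre filters, washed, and counted by scintillation.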

Test [19] is described as follows: Inhibition of RNA synthesis. The test is classed as functional. Summed up:
as §6

Test [20] concerns the target Epidermal growth factor receptor (Mus musculus) (UniProt Q01279). Briefly: Inhibition of epidermal growth factor receptor (EGFr) autophosphorylation.
The subject of test [21] is C6. Briefly: In vivo activity against C6 glioma xenograft, tumor growth delay (T-C, days) at 5 mg/kg ip dose for 9 days. The note with it: route intraperitoneal.
Test [22] relates to MCF7. Briefly: In vivo activity against human MCF-7 xenograft, tumor growth delay (T-C) at 12.0 mg/kg ip dose for 5-11 days. As to conditions: route intraperitoneal.
The subject of test [23] is M5076. Briefly: In vivo activity against murine M5076 sarcoma, tumor growth delay (T-C) at 3.0 mg/kg ip dose at 4 hour intervals 3x a day for 9 days. The note with it: route intraperitoneal.
For test [24], the system named is MCF7. Briefly: In vivo activity against human MCF-7 xenograft, tumor growth delay (T-C) at 3.0 mg/kg ip dose at 4 hour intervals 3x a day for 5-11 days. The note with it: route intraperitoneal.

T1 sequence (P00533 whole entry): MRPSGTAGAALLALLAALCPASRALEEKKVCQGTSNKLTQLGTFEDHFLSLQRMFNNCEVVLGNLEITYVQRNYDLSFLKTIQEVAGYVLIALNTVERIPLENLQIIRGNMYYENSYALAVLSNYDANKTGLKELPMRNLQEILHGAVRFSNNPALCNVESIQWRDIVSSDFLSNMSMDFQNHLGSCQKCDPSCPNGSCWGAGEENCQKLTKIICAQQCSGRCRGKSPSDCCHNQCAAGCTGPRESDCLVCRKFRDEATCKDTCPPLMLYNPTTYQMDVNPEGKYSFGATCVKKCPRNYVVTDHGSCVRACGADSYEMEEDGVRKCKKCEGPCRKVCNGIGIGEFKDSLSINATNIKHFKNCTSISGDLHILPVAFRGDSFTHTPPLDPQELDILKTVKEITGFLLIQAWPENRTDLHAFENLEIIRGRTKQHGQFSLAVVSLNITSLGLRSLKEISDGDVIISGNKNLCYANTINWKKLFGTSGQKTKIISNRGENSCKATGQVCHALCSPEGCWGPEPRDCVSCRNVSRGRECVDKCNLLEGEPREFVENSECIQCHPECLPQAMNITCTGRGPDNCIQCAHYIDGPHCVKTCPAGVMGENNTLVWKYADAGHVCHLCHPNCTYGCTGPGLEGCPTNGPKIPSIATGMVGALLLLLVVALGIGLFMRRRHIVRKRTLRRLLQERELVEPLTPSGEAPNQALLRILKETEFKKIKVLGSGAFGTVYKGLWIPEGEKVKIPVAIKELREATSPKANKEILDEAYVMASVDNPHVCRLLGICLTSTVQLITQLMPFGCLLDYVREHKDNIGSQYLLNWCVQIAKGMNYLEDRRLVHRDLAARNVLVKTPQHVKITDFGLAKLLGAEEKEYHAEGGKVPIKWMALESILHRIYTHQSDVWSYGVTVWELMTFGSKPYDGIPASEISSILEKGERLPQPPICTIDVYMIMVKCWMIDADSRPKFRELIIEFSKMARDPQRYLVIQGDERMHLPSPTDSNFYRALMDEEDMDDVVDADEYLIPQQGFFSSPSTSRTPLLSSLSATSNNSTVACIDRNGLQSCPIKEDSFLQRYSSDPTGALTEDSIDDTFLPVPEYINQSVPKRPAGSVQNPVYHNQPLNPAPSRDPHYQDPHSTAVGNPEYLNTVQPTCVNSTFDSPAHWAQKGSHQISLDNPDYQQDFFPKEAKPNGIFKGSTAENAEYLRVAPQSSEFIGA
Sequence of Epidermal growth factor receptor (Mus musculus) (Q01279 whole entry, looked up): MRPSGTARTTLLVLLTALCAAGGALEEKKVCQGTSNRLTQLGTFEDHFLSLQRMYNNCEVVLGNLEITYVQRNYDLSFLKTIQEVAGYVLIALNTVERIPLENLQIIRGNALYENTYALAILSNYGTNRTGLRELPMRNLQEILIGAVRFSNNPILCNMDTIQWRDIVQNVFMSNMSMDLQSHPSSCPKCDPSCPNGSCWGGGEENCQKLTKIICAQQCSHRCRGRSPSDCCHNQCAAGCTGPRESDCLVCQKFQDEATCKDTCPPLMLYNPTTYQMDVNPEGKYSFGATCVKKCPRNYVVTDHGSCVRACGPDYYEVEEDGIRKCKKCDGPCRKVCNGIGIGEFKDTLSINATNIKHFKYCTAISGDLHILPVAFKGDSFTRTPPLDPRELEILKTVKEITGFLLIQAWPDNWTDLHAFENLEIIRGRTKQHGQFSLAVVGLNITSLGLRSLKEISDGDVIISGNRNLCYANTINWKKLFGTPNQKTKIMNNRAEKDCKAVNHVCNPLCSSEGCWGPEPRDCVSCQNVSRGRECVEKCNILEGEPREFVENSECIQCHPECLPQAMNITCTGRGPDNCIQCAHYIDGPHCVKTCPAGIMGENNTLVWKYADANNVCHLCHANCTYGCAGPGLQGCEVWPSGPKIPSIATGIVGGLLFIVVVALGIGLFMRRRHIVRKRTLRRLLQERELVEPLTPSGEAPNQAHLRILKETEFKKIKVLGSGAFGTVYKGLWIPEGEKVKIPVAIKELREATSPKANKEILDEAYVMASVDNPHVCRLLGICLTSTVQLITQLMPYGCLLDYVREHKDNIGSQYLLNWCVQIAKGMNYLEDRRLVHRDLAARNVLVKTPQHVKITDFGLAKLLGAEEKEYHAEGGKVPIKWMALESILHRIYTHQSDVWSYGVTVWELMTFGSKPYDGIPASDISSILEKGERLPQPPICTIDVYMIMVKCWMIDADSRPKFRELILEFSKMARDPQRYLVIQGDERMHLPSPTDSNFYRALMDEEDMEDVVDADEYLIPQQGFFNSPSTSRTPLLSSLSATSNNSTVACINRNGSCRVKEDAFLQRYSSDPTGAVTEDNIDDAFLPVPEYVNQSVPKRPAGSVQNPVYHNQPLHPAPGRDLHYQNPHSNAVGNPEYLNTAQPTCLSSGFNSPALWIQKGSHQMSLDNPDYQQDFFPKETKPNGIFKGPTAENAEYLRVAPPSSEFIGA

The Ki is a measure of affinity in units of concentration, obtained from inhibition or displacement. High values mean weaker binding, low ones tighter binding. What is called T/C is the result in the treated group divided by that in the control group, in per cent. One may read the IC50 as the concentration needed to halve the response being measured. For the compound `NC(Cc1c(SSc2[nH]c3ccccc3c2CC(N)C(=O)NCc2ccccc2)[nH]c2ccccc12)C(=O)NCc1ccccc1` (centres undefined), the values for the Ki in [1] and in [2] were 19.4 µM and 21.2 µM, respectively. Further, the Net cell kill in [3] was -1.3 log10; in test [4], -0.2 log10; in [6], -0.2 log10; in test [7], -0.6 log10; in test [8], -1.3 log10. Also, the values for the T/C in test [5] and in test [12] were 119% and 99%, respectively. The Weight change in test [9] is reported as -1.2 g; in test [10], “Weight gain”; in test [11], -0.4 g; in [13] it was 1.8 g; in [14] it was 0.8 g; in test [15] it was 1.1 g. The IC50 is 6.2 µM in test [16]; 2.3 µM in test [17]; 2.5 µM in test [18]; 2 µM in test [19]; greater than 100 µM in [20]. Besides, the T-C in test [21] was found to be 0 days; in [22] it was 0 days; in test [23] it was 0.7 days; in [24] it was 1 days.
